Measured values as given in PubChem BioAssay AID2805 (Sanford-Burnham Center for Chemical Genomics, 2010).
Out of some 330,000 compounds screened, about 780 (0.24%) were called active.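 Rule for the calls: active = activation factor of at least 2 at 20 µM; inactive = the rest.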 The sample as a whole holds a higher share of actives than the screen did.

test system: intestinal alkaline phosphatase [Mus musculus]; assay: mouse intestinal phosphatase enzyme activation – biochemical, luminescence, uHTS, primary screen (AID 2805); settings: muIAP, CDP-Star luminescence, 30 min; at 10 µM; hits give high values; 1 = vehicle-only enzyme signal, 0 = enzyme-free wells
Outline: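 Assay system: mouse IAP enzyme / Compound: DMSO-dissolved test compounds / Timing: 30 min, room temperature / Measured by: luminescence from enzymatic CDP-Star hydrolysis / Control set: DMSO-only wells, enzyme-free buffer wells as negative control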

**Q.** With `COc1ccc(CN2C3CCCC2CC(NC(=O)c2cccc(F)c2)C3)cc1` (configuration not stated) as the molecule, how does the activation factor read?
**A.** 1.11 (inactive)

**Q.** Which activation factor does the source give for `Cc1noc(C)c1CSc1nc2cc(S(=O)(=O)N3CCOCC3)ccc2o1` here?
**A.** 0.946 (inactive)

**Q.** How did the activation factor turn out when `Fc1ccccc1CNC(=S)Nc1ccc(Cl)cc1` was run?
**A.** 2.42 (active)

**Q.** Which activation factor does the source give for `COc1ccc(-c2nn(-c3ccccc3)cc2C(=O)Nc2nccs2)cc1OC` here?
**A.** 1 (inactive)

**Q.** Which activation factor does the source give for `O=C(NCc1ccccc1)c1ccc(S(=O)(=O)Nc2cccc(C(F)(F)F)c2)cc1` here?
**A.** 0.856 (inactive)

**Q.** With `O=C(CN1C(=O)NC2(CCCCC2)C1=O)N1CCN(C(=O)c2cccs2)CC1` as the molecule, how does the activation factor read?
**A.** 0.968 (inactive)

**Q.** `FC(F)(F)Oc1ccc(NC(=S)NCc2ccccc2)cc1` was tested. Which activation factor did it give?
**A.** 1.66 (inactive)

**Q.** Which activation factor does the source give for `Cc1ccccc1NC(=O)COc1cccc2c1CCNC2=O` here?
**A.** 0.912 (inactive)

**Q.** How did the activation factor turn out when `CC(Sc1nnc(-c2ccccc2F)n1C1CC1)C(N)=O` (configuration not stated) was run?
**A.** 1 (inactive)

**Q.** How did the activation factor turn out when `C#CCOCCOCCOCCNc1nc(N2CCN(C(=O)CCCCCCCCCCNC(=O)Cn3cc(CCCCCN)nn3)CC2)nc(N2CCN(C(=O)CCCCCCCCCCNC(=O)[C@H](CO)n3cc(CCCSC)nn3)CC2)n1` was run?
**A.** 2.45 (active)

**Q.** For `O=P(O)(CN1CCCCCC1)C1Cc2ccccc2C1`, which activation factor is on record?
**A.** 1.05 (inactive)

**Q.** How did the activation factor turn out when `COc1ccc(CN2CCC(n3nccc3NC(=O)CCCc3ccccc3)CC2)cc1C` was run?
**A.** 2.47 (active)

**Q.** `O=C(CSc1nnc(Cn2cnc3ccccc32)o1)c1ccccc1` was tested. Which activation factor did it give?
**A.** 0.997 (inactive)

**Q.** With `CC[C@]12c3[nH]c4ccc(Cl)cc4c3CCN1C(=O)[C@@H](CC(=O)NCCCOC)C[C@@H]2C(=O)N1CCN(C(=O)C2CC2)CC1` as the molecule, how does the activation factor read?
**A.** 0.995 (inactive)

**Q.** How did the activation factor turn out when `O=CN1CCN(C(=O)c2ccc3c(c2)OCO3)CC1` was run?
**A.** 1.06 (inactive)

**Q.** `COc1cc(NC(=S)NCCSc2ccc(C)cc2)cc(OC)c1` was tested. Which activation factor did it give?
**A.** 2.86 (active)

**Q.** `Cc1cccc(NC(=S)NCc2ccc3[nH]c4c(c3c2)CCCC4)c1` was tested. Which activation factor did it give?
**A.** 2.55 (active)

**Q.** `COC(=O)c1ccc(NC(=O)C(C)N2C(=O)c3ccccc3C2=O)cc1` (configuration not stated) was tested. Which activation factor did it give?
**A.** 0.997 (inactive)

**Q.** Which activation factor does the source give for `C/C(=N\Nc1nc2ccccc2[nH]1)c1cccs1` here?
**A.** 1.07 (inactive)

**Q.** For `COC(=O)c1ccc(NC(=O)Nc2ccc(C)cc2)cc1`, which activation factor is on record?
**A.** 2.13 (active)

**Q.** For `CC(CNC(=O)c1ccc(N)cc1)NC(=O)c1ccc(N)cc1` (configuration not stated), which activation factor is on record?
**A.** 1.09 (inactive)

**Q.** With `CN(c1ccccc1)S(=O)(=O)c1cccc(NC(=O)Cc2c(F)cccc2Cl)c1` as the molecule, how does the activation factor read?
**A.** 2.3 (active)

**Q.** For `CN(C)S(=O)(=O)c1cccc(NC(=S)N/N=C/C(=O)c2ccccc2)c1`, which activation factor is on record?
**A.** 0.778 (inactive)

**Q.** With `Cc1ccc(CN2CCC(n3nccc3NC(=O)CCCc3ccccc3)CC2)o1` as the molecule, how does the activation factor read?
**A.** 1.09 (inactive)

**Q.** `CCN(CC)Cc1nc2sc(C)c(C)c2c(=O)[nH]1` was tested. Which activation factor did it give?
**A.** 0.952 (inactive)

**Q.** Which activation factor does the source give for `O=C(COc1ccc(S(=O)(=O)N2CCOCC2)cc1Cl)N1CCOCC1` here?
**A.** 1.01 (inactive)

**Q.** For `S=C(NNC(=S)NC1CC2CCC1C2)NC1CC2C=CC1C2` (configuration not stated), which activation factor is on record?
**A.** 0.928 (inactive)

**Q.** For `Nc1nnc(SCC(=O)NC2CCCc3ccccc32)s1` (configuration not stated), which activation factor is on record?
**A.** 1 (inactive)

**Q.** `O=C(Nc1cccc(-c2cscn2)c1)C1CCN(Cc2ccsc2)CC1` was tested. Which activation factor did it give?
**A.** 1.47 (inactive)

**Q.** Which activation factor does the source give for `COc1cccc(N(C(=O)c2ccn[nH]2)C2(C(=O)Nc3c(C)cccc3C)CCCCC2)c1` here?
**A.** 3.3 (active)

**Q.** For `O=C(Nc1cnn(Cc2ccc(Cl)cc2)c1)C1CCCC1`, which activation factor is on record?
**A.** 0.956 (inactive)

**Q.** How did the activation factor turn out when `CC(C)c1cc(C(N)=O)c(NC(=O)c2cccc(COc3ccc(Br)cc3)c2)s1` was run?
**A.** 0.925 (inactive)

**Q.** `CN(C)C(=O)N1CCNCC1` was tested. Which activation factor did it give?
**A.** 0.933 (inactive)

**Q.** How did the activation factor turn out when `COc1ccc(NC(=O)c2cc(-c3ccc(C)o3)nc3ccccc23)cc1` was run?
**A.** 0.934 (inactive)

**Q.** `COc1cccc(NC(=O)C2c3cc(OC)c(OC)cc3C(=O)N(C)C2c2cccnc2)c1` (configuration not stated) was tested. Which activation factor did it give?
**A.** 0.967 (inactive)

**Q.** Which activation factor does the source give for `C#CCOCCOCCOCCNc1nc(N2CCN(C(=O)[C@H](CCCN=C(N)N)n3cc(C(N)[C@@H](C)CC)nn3)CC2)nc(N2CCN(C(=O)[C@H](CO)n3cc([C@@H](N)C(C)C)nn3)CC2)n1` (some centres not stated) here?
**A.** 0.988 (inactive)

**Q.** How did the activation factor turn out when `S=C(NCCc1ccccc1)NCc1ccccc1Cl` was run?
**A.** 2.23 (active)

**Q.** For `COc1ccc(N(C)C(=O)C2CCN(S(=O)(=O)c3cccc4nsnc34)CC2)cc1`, which activation factor is on record?
**A.** 0.954 (inactive)

**Q.** How did the activation factor turn out when `CC(C)c1nc(SCC(=O)NC(=O)NC(C)(C)C)n[nH]1` was run?
**A.** 1 (inactive)

**Q.** Which activation factor does the source give for `Cc1cc(Cl)nc(NC(=O)Nc2cccc(Cl)c2)n1` here?
**A.** 0.931 (inactive)

**Q.** Which activation factor does the source give for `O=C(CCc1ccc(S(=O)(=O)NC2CCCCC2)cc1)NCc1ccccc1` here?
**A.** 1.18 (inactive)

**Q.** `N#Cc1cnn2cc(CCN3CCOCC3)c(-c3ccc(F)cc3)nc12` was tested. Which activation factor did it give?
**A.** 0.899 (inactive)

**Q.** How did the activation factor turn out when `Cc1ccc(C)c(S(=O)(=O)N2CCCOC2CNC(=O)C(=O)NC2CCCCC2)c1` (configuration not stated) was run?
**A.** 1.04 (inactive)

**Q.** `COc1cc(NC(=S)NCc2ccc(S(N)(=O)=O)cc2)cc(OC)c1` was tested. Which activation factor did it give?
**A.** 1.06 (inactive)

**Q.** `Cn1cccc1C(C#N)c1ccccc1C#N` (configuration not stated) was tested. Which activation factor did it give?
**A.** 0.962 (inactive)

**Q.** `CCOc1ccccc1C(=O)NC1CC2CCCC(C1)N2Cc1ccccc1` (configuration not stated) was tested. Which activation factor did it give?
**A.** 0.947 (inactive)

**Q.** `c1ccc(CCN2CN=C(Nc3nc4ccccc4o3)NC2)cc1` was tested. Which activation factor did it give?
**A.** 0.958 (inactive)

**Q.** With `O=C(NCc1cccnc1)c1cnc2ccccc2n1` as the molecule, how does the activation factor read?
**A.** 0.965 (inactive)

**Q.** `CN(CCc1ccccn1)C(=O)c1ccc(OC2CCN(CCc3ccccc3)CC2)cc1` was tested. Which activation factor did it give?
**A.** 1.07 (inactive)

**Q.** `CN(Cc1ccc(F)cc1)C(=O)COc1ccc2ccccc2c1` was tested. Which activation factor did it give?
**A.** 1 (inactive)

**Q.** With `COc1ccc(NC(=O)NC2CC3CCCC(C2)N3Cc2ccccc2)cc1` (configuration not stated) as the molecule, how does the activation factor read?
**A.** 3.11 (active)

**Q.** How did the activation factor turn out when `CC(NC(=O)Nc1ccc2c(c1)OCO2)c1ccncc1` (configuration not stated) was run?
**A.** 1.02 (inactive)

**Q.** For `CCN(CC(=O)Nc1ccccc1C(=O)NC1CC1)Cc1cccs1`, which activation factor is on record?
**A.** 0.951 (inactive)

**Q.** With `Cc1ccc(NC(=O)COC(=O)C2CC2)cc1S(=O)(=O)N1CCOCC1` as the molecule, how does the activation factor read?
**A.** 1.01 (inactive)

**Q.** Which activation factor does the source give for `CCOC(=O)c1cc(C)sc1NC(=O)C1CCC1` here?
**A.** 1.01 (inactive)

**Q.** `Cc1cc(C(F)(F)F)nn1CC(=O)N1CCCC1` was tested. Which activation factor did it give?
**A.** 1.12 (inactive)

**Q.** How did the activation factor turn out when `C[N+]1(CC(O)COc2ccccc2)CCN(C(=O)c2ccc([N+](=O)[O-])cc2)CC1` (configuration not stated) was run?
**A.** 0.943 (inactive)
